Test results reported in ChEMBL document CHEMBL1157468, “Design, synthesis, and testing of non-nephrotoxic desazadesferrithiocin polyether analogues” (J Med Chem, 2008).

Assays:
[1] = test system: Rattus norvegicus; assay: Iron-clearing efficiency in non-iron-overloaded Sprague-Dawley rat at 300 umol/kg, po after 24 hrs relative to control; type: functional
Outline: (§1)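 Male Sprague–Dawley rats (400–450 g), not iron-loaded and bile duct-cannulated, got one dose of 50, 150 or 300 µmol/kg po, or 300 µmol/kg sc. Vehicle was water or the monosodium salt. Bile was collected every 3 h for 24 h and urine at 24 h. Iron was measured by atomic absorption. Efficiency was treated minus control iron excretion, divided by theoretical output (2:1 ligand:iron), as a percent; mean ± SEM.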

[2] = test system: Rattus norvegicus; assay: Iron-clearing efficiency in non-iron-overloaded Sprague-Dawley rat at 150 umol/kg, po after 24 hrs relative to control; type: functional; outline: as §1
[3] = test system: Rattus norvegicus; assay: Iron-clearing efficiency in non-iron-overloaded Sprague-Dawley rat bile assessed as iron excretion at 300 umol/kg, po; type: functional; outline: as §1
[4] = test system: Rattus norvegicus; assay: Iron-clearing efficiency in non-iron-overloaded Sprague-Dawley rat bile assessed as iron excretion at 150 umol/kg, po; type: functional; outline: as §1
[5] = test system: Rattus norvegicus; assay: Iron-clearing efficiency in non-iron-overloaded Sprague-Dawley rat at 300 umol/kg, sc after 24 hrs relative to control; type: functional; outline: as §1
[6] = test system: Sapajus apella; assay: Iron-clearing efficiency in iron-overloaded Cebus apella at 150 umol/kg, po after 2 days relative to control; type: functional
Outline: (§2)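 Monkeys (Cebus apella, 3.5–4 kg) were iron-loaded to about 500 mg Fe/kg with iv iron dextran and rested at least 60 days. They then got one 150 µmol/kg dose, po or sc. Feces and urine were collected every 24 h from 4 days before to 5 days after dosing, and iron was measured by flame atomic absorption. Efficiency was the 2-day post-drug iron minus the 4-day pre-drug baseline, divided by theoretical output (2:1 ligand:iron); mean ± SEM.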

[7] = test system: Sapajus apella; assay: Iron-clearing efficiency in iron-overloaded Cebus apella at 150 umol/kg, sc after 2 days relative to control; type: functional; outline: as §2
[8] = test system: Rattus norvegicus; assay: Toxicity in iron-overloaded Sprague-Dawley rat assessed as survival at 119 umol/kg/day, po after 30 days by non-renal perfusion protocol; type: organism-based; conditions: in vivo, 720 h
[9] = test system: Rattus norvegicus; assay: Nephrotoxicity in Sprague-Dawley rat assessed as heavy vacuolized renal tubules at […] for 7 days by renal perfusion studies; type: toxicity, organism-based; conditions: in vivo, 168 h, in the assay text read “237 umol/kg” for “273 umol/kg”
Outline: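 Male Sprague–Dawley rats (200–250 g), fasted overnight, got 237 µmol/kg/dose po twice daily (474 µmol/kg/day) for 7 days and were fed about 3 h post-drug. Untreated age-matched rats were controls. One day post-drug, under pentobarbital, kidneys were perfusion-fixed with glutaraldehyde in Tyrode's buffer and embedded in TAAB. 500 nm sections were stained with toluidine blue and examined by light microscopy at 400×.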

[10] = test system: Liver; assay: Biodistribution in Sprague-Dawley rat liver assessed per gram tissue wet weight at 300 umol/kg, sc after 1 hr; type: ADME, organism-based; conditions: in vivo
[11] = test system: Liver; assay: Biodistribution in Sprague-Dawley rat liver assessed per gram tissue wet weight at 300 umol/kg, po after 1 hr; type: ADME, organism-based; conditions: in vivo
Outline: (§3)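 Male Sprague–Dawley rats (250–350 g) got one 300 µmol/kg dose, po or sc. Vehicle was water or the monosodium salt (free acid plus 1 equiv NaOH). Three rats per time point were euthanized by CO2 at 1, 2 or 4 h. Plasma came from citrated cardiac blood; liver, kidney, heart and pancreas were removed. Drug levels were measured by HPLC with UV detection at 310 nm against linear calibration curves (detection limit 0.25 µM).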

[12] = test system: Liver; assay: Biodistribution in Sprague-Dawley rat liver assessed per gram tissue wet weight at 300 umol/kg, sc after 2 hrs; type: ADME, organism-based; conditions: in vivo
[13] = test system: Liver; assay: Biodistribution in Sprague-Dawley rat liver assessed per gram tissue wet weight at 300 umol/kg, po after 2 hrs; type: ADME, organism-based; conditions: in vivo; outline: as §3
[14] = test system: Liver; assay: Biodistribution in Sprague-Dawley rat liver assessed per gram tissue wet weight at 300 umol/kg, sc after 4 hrs; type: ADME, organism-based; conditions: in vivo
[15] = test system: Liver; assay: Biodistribution in Sprague-Dawley rat liver assessed per gram tissue wet weight at 300 umol/kg, po after 4 hrs; type: ADME, organism-based; conditions: in vivo; outline: as §3
[16] = test system: Kidney; assay: Biodistribution in Sprague-Dawley rat kidney assessed per gram tissue wet weight at 300 umol/kg, sc after 1 hr; type: ADME, organism-based; conditions: in vivo
[17] = test system: Kidney; assay: Biodistribution in Sprague-Dawley rat kidney assessed per gram tissue wet weight at 300 umol/kg, po after 1 hr; type: ADME, organism-based; conditions: in vivo; outline: as §3
[18] = test system: Kidney; assay: Biodistribution in Sprague-Dawley rat kidney assessed per gram tissue wet weight at 300 umol/kg, sc after 2 hrs; type: ADME, organism-based; conditions: in vivo
[19] = test system: Kidney; assay: Biodistribution in Sprague-Dawley rat kidney assessed per gram tissue wet weight at 300 umol/kg, po after 2 hrs; type: ADME, organism-based; conditions: in vivo; outline: as §3
[20] = test system: Kidney; assay: Biodistribution in Sprague-Dawley rat kidney assessed per gram tissue wet weight at 300 umol/kg, sc after 4 hrs; type: ADME, organism-based; conditions: in vivo
[21] = test system: Kidney; assay: Biodistribution in Sprague-Dawley rat kidney assessed per gram tissue wet weight at 300 umol/kg, po after 4 hrs; type: ADME, organism-based; conditions: in vivo; outline: as §3
[22] = test system: Heart; assay: Biodistribution in Sprague-Dawley rat heart assessed per gram tissue wet weight at 300 umol/kg, sc after 1 hr; type: ADME, organism-based; conditions: in vivo
[23] = test system: Heart; assay: Biodistribution in Sprague-Dawley rat heart assessed per gram tissue wet weight at 300 umol/kg, po after 1 hr; type: ADME, organism-based; conditions: in vivo; outline: as §3
[24] = test system: Heart; assay: Biodistribution in Sprague-Dawley rat heart assessed per gram tissue wet weight at 300 umol/kg, sc after 2 hrs; type: ADME, organism-based; conditions: in vivo
[25] = test system: Heart; assay: Biodistribution in Sprague-Dawley rat heart assessed per gram tissue wet weight at 300 umol/kg, po after 2 hrs; type: ADME, organism-based; conditions: in vivo; outline: as §3
[26] = test system: Heart; assay: Biodistribution in Sprague-Dawley rat heart assessed per gram tissue wet weight at 300 umol/kg, po after 4 hrs; type: ADME, organism-based; conditions: in vivo; outline: as §3
[27] = test system: Pancreas; assay: Biodistribution in Sprague-Dawley rat pancreas assessed per gram tissue wet weight at 300 umol/kg, sc after 1 hr; type: ADME, organism-based; conditions: in vivo
[28] = test system: Pancreas; assay: Biodistribution in Sprague-Dawley rat pancreas assessed per gram tissue wet weight at 300 umol/kg, po after 1 hr; type: ADME, organism-based; conditions: in vivo; outline: as §3
[29] = test system: Pancreas; assay: Biodistribution in Sprague-Dawley rat pancreas assessed per gram tissue wet weight at 300 umol/kg, sc after 2 hrs; type: ADME, organism-based; conditions: in vivo
[30] = test system: Pancreas; assay: Biodistribution in Sprague-Dawley rat pancreas assessed per gram tissue wet weight at 300 umol/kg, po after 2 hrs; type: ADME, organism-based; conditions: in vivo; outline: as §3
[31] = test system: Pancreas; assay: Biodistribution in Sprague-Dawley rat pancreas assessed per gram tissue wet weight at 300 umol/kg, sc after 4 hrs; type: ADME, organism-based; conditions: in vivo
[32] = test system: Plasma; assay: Biodistribution in Sprague-Dawley rat plasma at 300 umol/kg, sc after 1 hr; type: ADME, organism-based; conditions: in vivo
[33] = test system: Plasma; assay: Biodistribution in Sprague-Dawley rat plasma at 300 umol/kg, po after 1 hr; type: ADME, organism-based; conditions: in vivo; outline: as §3
[34] = test system: Plasma; assay: Biodistribution in Sprague-Dawley rat plasma at 300 umol/kg, sc after 2 hrs; type: ADME, organism-based; conditions: in vivo
[35] = test system: Plasma; assay: Biodistribution in Sprague-Dawley rat plasma at 300 umol/kg, po after 2 hrs; type: ADME, organism-based; conditions: in vivo; outline: as §3
[36] = test system: Plasma; assay: Biodistribution in Sprague-Dawley rat plasma at 300 umol/kg, sc after 4 hrs; type: ADME, organism-based; conditions: in vivo
[37] = test system: Plasma; assay: Biodistribution in Sprague-Dawley rat plasma at 300 umol/kg, po after 4 hrs; type: ADME, organism-based; conditions: in vivo; outline: as §3

C[C@]1(C(=O)O)CSC(c2ccc(O)cc2O)=N1 [DEFERITRIN]
Activity [1]: 1.1% | Activity [2]: 1.5% | Activity [3]: >98% | Activity [4]: >98% | Activity [5]: 1.1% | Activity [6]: 16.8% | Activity [7]: 15.9% | Activity [8]: Non-toxic | Activity [9]: Toxic | Drug uptake [10]: 80 nmol/g | Drug uptake [11]: 131 nmol/g | Drug uptake [12]: 48 nmol/g | Drug uptake [13]: 73 nmol/g | Drug uptake [14]: 25 nmol/g | Drug uptake [15]: 44 nmol/g | Drug uptake [16]: 179 nmol/g | Drug uptake [17]: 208 nmol/g | Drug uptake [18]: 97 nmol/g | Drug uptake [19]: 100 nmol/g | Drug uptake [20]: 27 nmol/g | Drug uptake [21]: 61 nmol/g | Drug uptake [22]: 13 nmol/g | Drug uptake [23]: 8 nmol/g | Drug uptake [24]: 5 nmol/g | Drug uptake [25]: 5 nmol/g | Drug uptake [26]: 3 nmol/g | Drug uptake [27]: 28 nmol/g | Drug uptake [28]: 13 nmol/g | Drug uptake [29]: 6 nmol/g | Drug uptake [30]: 9 nmol/g | Drug uptake [31]: 6 nmol/g | Drug uptake [32]: 34 nmol/g | Drug uptake [33]: 31 nmol/g | Drug uptake [34]: 13 nmol/g | Drug uptake [35]: 8 nmol/g | Drug uptake [36]: 2 nmol/g | Drug uptake [37]: 5 nmol/g
